Assay results taken from paper PMC9673813 (International Journal of Nanomedicine, 2022).
Values after ≈ are worked out from the molar mass of the structure shown. Like-named read-outs stand apart in the source and are kept apart here.

What was measured:
[1] = In vitro release investigation; format: physicochemical
In short: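 Test formulation (1 mL, 200 ug/mL) was placed in a dialysis bag (8000–14,000 Da) in 200 mL PBS with 0.2% Tween-80, at 37 °C and 120 r/min. 3 mL of medium was withdrawn and replaced at 0.25–168 h. Samples were centrifuged at 8000 r/min for 10 min, and supernatant was analysed by HPLC for cumulative release. Data were fitted to zero-order, first-order and Higuchi models, with r² calculated; n=3.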

[2] = In vivo acute toxicity; set-up: species or system BALB/c mice; details: single i.p. 40 mg/kg
In short: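 Female BALB/c mice, 7 weeks, 20 ± 3 g, n=10/group, received a single intraperitoneal 40 mg/kg dose; saline control at equal volume. Status and deaths were recorded daily, and survival was followed over 10 days. Heart, liver and kidney from three randomly selected mice per group were H&E-stained for pathology.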

[3] = In vivo cumulative toxicity; set-up: species or system BALB/c mice
[4] = test system: MCF-7 tumor; assay: In vivo antitumor assessment in MCF-7 tumor-bearing nude mice; set-up: species or system BALB/c nude mice
In short: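 Female BALB/c nude mice, 4 weeks old, were inoculated in the left armpit with 0.1 mL MCF-7 suspension (3 × 10⁷ cells/mL). Dosing started at ~100 mm³ (n=10/group; saline control): 10 mg/kg intraperitoneally every 3 days for 20 days. Body weight and tumor volume (V = π/6·AB²) were measured every 3 days, and deaths tallied every 5 days. Tumors were weighed on day 20; IR = 1 − drug/control tumor weight. Procedures were blinded.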

[5] = Pharmacokinetics in SD rats; format: in vivo; details: 10 mg/kg
In short: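 SD rats (n=5/group) were injected with 10 mg/kg. Blood (0.3 mL) was collected at 0.08–120 h into heparin tubes and centrifuged. Plasma (100 μL) was extracted with methanol:ethyl acetate 10:90 and analysed by HPLC: C18 column, acetonitrile–phosphate water pH 4.0 65:35, 0.8 mL/min, 30 °C, 227 nm. Results are mean ± SEM.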

[6] = test system: normal hepatocyte cell line L02; assay: In vitro cytotoxicity assay; format: cell-based
In short: (§1)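 Cells grown in high-glucose DMEM with 10% FBS and 1% penicillin/streptomycin at 37°C, 5% CO2. Log-phase cells trypsinized, seeded at 5×10³/well, grown 24 h. Test formulations and blank nanoparticles added at 5, 10, 20, 40, 80 ug/mL for 24, 48, 72 or 96 h. MTT (5 mg/mL stock) added for 3–4 h, formazan dissolved in DMSO, A490 read. Inhibition rate calculated from blank-, control- and test-well OD. Dose–effect curves plotted; n=3.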

[7] = test system: breast cancer cell line MCF-7; assay: In vitro cytotoxicity assay; format: cell-based; details: Homo sapiens
In short: as §1

CC(=O)O[C@H]1C(=O)[C@@]2(C)[C@H]([C@H](OC(=O)c3ccccc3)[C@]3(O)C[C@H](OC(=O)[C@H](O)[C@@H](NC(=O)c4ccccc4)c4ccccc4)C(C)=C1C3(C)C)[C@]1(OC(C)=O)CO[C@@H]1C[C@@H]2O [PTX, Paclitaxel]
release model that the in vitro release behavior accords with [1]: first-order model
cumulative release rate at 24 h ([1]; PBS with 0.2% Tween-80, 37 °C, 24 h): over 60%
First-Order Equation k1 ([1]; rate constant of release): 0.0711
Higuchi's Equation kh ([1]; rate constant of release): 7.2999
Zero Order Equation k0 ([1]; rate constant of release): 0.5097
pathology of heart, liver and kidney tissues (H&E), acute toxicity [2]: severe necrosis
mouse deaths in acute toxicity trial ([2]; n=10): 10 mice all died within 5 h
pathology of heart, liver and kidney tissues (H&E), cumulative toxicity ([3]; 10 mg/kg i.p. every three days for 60 days): Some damage to cells and muscle fibers
mouse deaths within 60 days / throughout the experiment, cumulative toxicity ([3]; 10 mg/kg i.p. every three days for 60 days, n=10): all mice in this group died
mouse deaths within seven days, cumulative toxicity ([3]; 10 mg/kg i.p. every three days, n=10): three mice died
deaths / survival of tumor-bearing nude mice during the test ([4]; 10 mg/kg i.p. every three days, 20 days): death of three nude mice
tumor volume at 20 days / end of trial ([4]; 10 mg/kg i.p. every three days, day 20): 1000 mm^3
tumor inhibition rate ([4]; 10 mg/kg i.p. every three days, day 20, by tumor weight): 32.93%
change of average body weight of nude mice ([4]; 10 mg/kg, 20 days versus beginning): significant decrease
cancer cell necrosis (H&E staining of tumors) ([4]; 10 mg/kg, after 20 days): 25%
time up to which plasma PTX concentration stayed detectable ([5]; SD rats, intravenous injection, sampling to 120 h): 12 h
AUC(0-t) ([5]; SD, rat, plasma, iv): 2380 ± 276 ng·h/mL
MRT last ([5]; SD, rat, plasma, iv): 4.94 ± 0.653 h
Tmax ([5]; SD, rat, plasma, iv): 0.25 ± 0.02 h
Vd ([5]; SD, rat, plasma, iv): 54.5 ± 8.53 L/kg
clearance ([5]; SD, rat, plasma, iv): 57.2 mL/min/kg
half-life ([5]; SD, rat, plasma, iv): 11 ± 0.773 h
IC50 ([6]; 24 h, read-out: IC50 24 h): > 80 µg/mL
IC50 ([6]; 48 h, read-out: IC50 48 h): > 80 µg/mL
IC50 ([6]; 72 h, read-out: IC50 72h): 36.9 ± 3.18 µg/mL (≈ 43.2 µM)
IC50 ([6]; 96 h, read-out: IC50 96h): 17.3 ± 0.83 µg/mL (≈ 20.3 µM)
inhibition at 10 µg/mL ([6]; 96 h, read-out: inhibitory rate on cell growth higher than PTX-SLN@CUD): 40.1%
IC50 ([7]; MCF7, 24 h, read-out: IC50 24 h): > 80 µg/mL
IC50 ([7]; MCF7, 48 h, read-out: IC50 48 h): 64.3 ± 5.73 µg/mL (≈ 75.3 µM)
IC50 ([7]; MCF7, 72 h, read-out: IC50 72h): 26.2 ± 2.68 µg/mL (≈ 30.7 µM)
IC50 ([7]; MCF7, 96 h, read-out: IC50 96h): 12.7 ± 0.97 µg/mL (≈ 14.8 µM)
